# Test results reported in ChEMBL document CHEMBL1152134, “Synthetic chalcones as efficient inhibitors of Mycobacterium tuberculosis protein tyrosine phosphatase PtpA” (Bioorg Med Chem Lett, 2008).
# Key:
# [1] = target: T1, Low molecular weight protein-tyrosine phosphatase A (Mycobacterium tuberculosis, UniProt P9WIA1); assay: Inhibition of Mycobacterium tuberculosis recombinant protein tyrosine phosphatase
# T1 sequence (P9WIA1 whole entry): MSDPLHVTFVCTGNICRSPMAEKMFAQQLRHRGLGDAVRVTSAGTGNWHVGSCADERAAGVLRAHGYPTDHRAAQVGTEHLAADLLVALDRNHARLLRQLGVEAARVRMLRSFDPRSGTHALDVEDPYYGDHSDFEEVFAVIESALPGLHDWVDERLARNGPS
# [2] = target: T2, Low molecular weight protein-tyrosine phosphatase A (Mycobacterium tuberculosis) (UniProt P9WIA1); assay: Inhibition of Mycobacterium tuberculosis recombinant protein tyrosine phosphatase assessed as enzyme activity at 25 uM; parameters: scale not given: the % may be the effect or the level left
# T2 sequence (whole entry): T1 sequence (P9WIA1 whole entry)
# In short: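 His-tagged recombinant M. tuberculosis PtpA expressed from pET28a. Compound diluted in 25 mM bis-Tris–HCl pH 8.0, 20 mM imidazole pH 7.0, 40 mM DTT and 40 mM pNPP substrate; enzyme added to start. Incubated 20 min at 37 °C, absorbance at 410 nm read every 2 min. Controls: no enzyme; enzyme with DMSO. Percent activity averaged from two experiments in triplicate.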
SMILES,IC50 [1],Activity [2]
O=C(/C=C/c1cccc2ccccc12)c1ccccc1O,50.7 µM,24%
O=C(/C=C/c1ccc2ccccc2c1)c1cccc([N+](=O)[O-])c1,,84%
COc1cc(O)c(C(=O)/C=C/c2cccc3ccccc23)c(OC)c1,,84.4%
COc1cc(OC)c(C(=O)/C=C/c2cccc([N+](=O)[O-])c2)c(OC)c1,,100%
COc1ccc(OC)c(C(=O)/C=C/c2cccc3ccccc23)c1,39.5 µM,54%
COc1cc(O)c(C(=O)/C=C/c2cccc(Cl)c2)c(OC)c1,,87%
COc1cc(OC)c(C(=O)/C=C/c2ccc3ccccc3c2)c(OC)c1,,104%
O=C(/C=C/c1cccc2ccccc12)c1ccc(Br)cc1,,75%
COc1ccc(C(=O)/C=C/c2ccc3c(c2)OCO3)cc1OC,,99%
COc1cc(OC)c(C(=O)/C=C/c2ccc(Cl)c(Cl)c2)c(OC)c1,,99%
O=C(/C=C/c1ccc2c(c1)OCO2)c1ccccc1O,,103%
O=C(/C=C/c1ccc2c(c1)OCO2)c1ccc([N+](=O)[O-])cc1,,80.5%
COc1ccc(C(=O)/C=C/c2ccc3c(c2)OCO3)cc1,,94%
COc1cc(OC)c(C(=O)/C=C/c2cccc(Cl)c2)c(OC)c1,,98%
COc1cc(C(=O)/C=C/c2ccc3c(c2)OCO3)cc(OC)c1OC,,82.4%
COc1cc(C(=O)/C=C/c2ccc3ccccc3c2)cc(OC)c1OC,,109%
COC1C=C(C(=O)/C=C/c2ccc3ccccc3c2)C=CC1O (centres undefined),,61%
O=C(/C=C/c1cccc2ccccc12)c1ccc([N+](=O)[O-])cc1,,82%

SMILES,IC50 [1],Activity [2]
O=C(/C=C/c1ccc2ccccc2c1)c1ccc(Br)cc1,,89.2%
O=C(/C=C/c1cccc2ccccc12)c1ccccc1,,62.7%
O=C(/C=C/c1ccc2c(c1)OCO2)c1ccccc1,,103%
COc1ccc(OC)c(C(=O)/C=C/c2ccc3c(c2)OCO3)c1,,91.3%
COc1cc(C(=O)/C=C/c2ccc3c(c2)OCO3)ccc1O,,80%
COc1ccc(C(=O)/C=C/c2cccc3ccccc23)cc1,,82.4%
O=C(/C=C/c1ccc2c(c1)OCO2)c1ccc(Br)cc1,,86%
COc1ccc(C(=O)/C=C/c2ccc3ccccc3c2)cc1OC,23.1 µM,31.5%
COc1ccc(C(=O)/C=C/c2cccc3ccccc23)c(OC)c1,,80%
COc1ccc(OC)c(C(=O)/C=C/c2ccc3ccccc3c2)c1,8.4 µM,42.5%
O=C(/C=C/c1cccc2ccccc12)c1cccc(O)c1,,79.5%
COc1cc(C(=O)/C=C/c2cccc3ccccc23)cc(OC)c1OC,,102%
COc1cc(O)c(C(=O)/C=C/c2cccc([N+](=O)[O-])c2)c(OC)c1,,92%
O=C(/C=C/c1ccc2ccccc2c1)c1ccccc1O,,74.6%
O=C(/C=C/c1cccc2ccccc12)c1cccc([N+](=O)[O-])c1,,88%
O=C(/C=C/c1ccc2c(c1)OCO2)c1cccc([N+](=O)[O-])c1,,74%
O=C(/C=C/c1ccc2ccccc2c1)c1ccc([N+](=O)[O-])cc1,,89%
